Experimental findings from ChEMBL document CHEMBL4130442, “Design, synthesis and structure-activity relationship studies of a focused library of pyrimidine moiety with anti-proliferative and anti-metastasis activities in triple negative breast cancer” (Eur J Med Chem, 2017) are described below.

Calls of active or inactive are those of the source. The rule behind the calls is not given here.

The subject of data set [1] is MDA-MB-231. The data set is described as follows: Inhibition of cell migration in human MDA-MB-231 cells at 2.5 to 10 uM incubated for 24 hrs by scratch wound healing assay. The format is functional, cell-based. The procedure, abridged: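 Cells were grown to confluence and the monolayer was scratched with a longitudinally cut 10 μL tip. Cells were treated with 2.5, 5.0 or 10 μM compound for 24 h and wound closure was viewed by phase-contrast microscopy.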

Data set [2] has as its system MDA-MB-231. The data set is described as follows: Induction of autophagy in human MDA-MB-231 cells assessed as change in LC3-2 protein level at 2.5 uM incubated for 24 hrs by Western blot method relative to untreated control. Type of data set: functional. The gist of the method:
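MDA-MB-231 cells (ATCC; DMEM, 10% FBS, 5% CO2) were treated 24 h over a concentration series. Adherent and floating cells were pooled and lysed 1 h at 4 °C (50 mM Hepes pH 7.4, 1% Triton X-100, phosphatase/protease inhibitors). Equal protein was run on 10-15% SDS-PAGE, transferred to PVDF, probed for Beclin-1, p62 and LC3 with HRP/ECL detection, and normalised to β-actin.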
For orientation: A western blot detects proteins with antibodies after separation by electrophoresis.

Data set [3] has as its target T1, Platelet-derived growth factor receptor beta (Homo sapiens, UniProt P09619). Put plainly: Inhibition of PDGFRbeta in human MDA-MB-231 cells assessed as PDGFRbeta Tyr740 phosphorylation level at 2.5 uM incubated for 24 hrs by Western blot relative to untreated control. Type of data set: cell-based. The gist of the method:
(§1)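 Cells were treated 24 h at several concentrations. Pooled adherent and floating cells were lysed in Hepes 50 mM pH 7.4 / 1% Triton X-100 buffer with vanadate, NaF, EDTA, PMSF, aprotinin and leupeptin. Equal protein was run on 10-15% SDS-PAGE and blotted to PVDF. PDGFR-β-AKT-ULK1 pathway phospho-proteins were probed and detected by ECL, with β-actin as loading control.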

The target of data set [4] is T1, Platelet-derived growth factor receptor beta. The data set is described as follows: Inhibition of PDGFRbeta in human MDA-MB-231 cells assessed as mTOR Ser2448 phosphorylation level at 5 uM incubated for 24 hrs by Western blot relative to untreated control. Type of data set: cell-based. The procedure, abridged:
as §1

Data set [5] shares this target. The data set is described as follows: Inhibition of PDGFRbeta in human MDA-MB-231 cells assessed as ULK Ser317 phosphorylation level at 2.5 uM incubated for 24 hrs by Western blot relative to untreated control. Type of data set: cell-based. The gist of the method:
as §1

Data set [6] relates to MDA-MB-231. The data set is described as follows: Effect on total PDGFRbeta protein level in human MDA-MB-231 cells at 10 uM incubated for 24 hrs by Western blot relative to untreated control. Type of data set: ADME, cell-based. To be noted: mda-mb-231, 24 h. The procedure, abridged: (§2)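 MDA-MB-231 cells were exposed for 24 h. Adherent and floating cells were pooled and lysed for 1 h at 4 °C in 50 mM Hepes pH 7.4 with 1% Triton X-100, orthovanadate, NaF, EDTA, PMSF, aprotinin and leupeptin. After 12,000 rpm clearing, equal protein was run on 10-15% SDS-PAGE and blotted to PVDF. Detection used HRP-ECL, with β-actin as loading control and densitometric quantification.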

The subject of data set [7] is MDA-MB-231. The data set is described as follows: Effect on total mTOR protein level in human MDA-MB-231 cells at 2.5 uM incubated for 24 hrs by Western blot relative to untreated control. The following applies: mda-mb-231, 24 h. The format is ADME, cell-based. The procedure, abridged: as §2
Data set [8] deals with MDA-MB-231. Put plainly: Effect on total ULK1 protein level in human MDA-MB-231 cells at 10 uM incubated for 24 hrs by Western blot relative to untreated control. Type of data set: ADME, cell-based. The following applies: mda-mb-231, 24 h. The gist of the method: as §2
In data set [9] the test system is MDA-MB-231. The data set is described as follows: Effect on total Akt protein level in human MDA-MB-231 cells at 2.5 uM incubated for 24 hrs in presence of control siRNA by Western blot relative to untreated control. The format is ADME, cell-based. To be noted: mda-mb-231, 24 h. The gist of the method:
as §2

Data set [10] has as its system MDA-MB-231. Put plainly: Effect on total Akt protein level in human MDA-MB-231 cells at 2.5 uM incubated for 24 hrs in absence of PDGFRbeta siRNA by Western blot relative to untreated control. Type of data set: ADME, cell-based. The following applies: mda-mb-231, 24 h. The gist of the method:
as §2

The test system of data set [11] is MDA-MB-231. Put plainly: Induction of autophagy in human MDA-MB-231 cells assessed as change in Beclin-1 protein level at 2.5 uM incubated for 24 hrs in presence of PDGFRbeta siRNA by Western blot method relative to untreated control. Type of data set: functional. The procedure, abridged: as §2
Data set [12] deals with MDA-MB-231. The data set is described as follows: Induction of autophagy in human MDA-MB-231 cells assessed as change in LC3-2 protein level at 2.5 uM incubated for 24 hrs in presence of control siRNA by Western blot method relative to untreated control. The format is functional. The procedure, abridged:
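Before treatment, MDA-MB-231 cells were transfected with control or PDGFR-β siRNA, then exposed to 2.5 μM compound for 24 h. Lysates of pooled adherent and floating cells were immunoblotted (10-15% SDS-PAGE, PVDF, ECL) for PDGFR-β-AKT-ULK1 autophagy signalling markers, with β-actin as loading control.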

In data set [13] the target is T1, Platelet-derived growth factor receptor beta. The data set is described as follows: Inhibition of PDGFRbeta in human MDA-MB-231 cells assessed as mTOR Ser2448 phosphorylation level at 2.5 uM incubated for 24 hrs in presence of control siRNA by Western blot relative to untreated control. The format is cell-based. The gist of the method:
(§3)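 Cells were transfected with control or PDGFR-β siRNA, then treated with 2.5 μM compound for 24 h. PDGFR-β-AKT-ULK1 pathway phospho-proteins were assessed by western blot: lysis in Hepes pH 7.4 / Triton buffer, 10-15% SDS-PAGE, PVDF, ECL detection, β-actin as loading control.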

Data set [14] has the same target. Put plainly: Inhibition of PDGFRbeta in human MDA-MB-231 cells assessed as mTOR Ser2448 phosphorylation level at 2.5 uM incubated for 24 hrs in absence of PDGFRbeta siRNA by Western blot relative to untreated control. Type of data set: cell-based. The procedure, abridged: as §3
For data set [15] the target is unchanged. The data set is described as follows: Inhibition of PDGFRbeta in human MDA-MB-231 cells assessed as ULK Ser317 phosphorylation level at 2.5 uM incubated for 24 hrs in absence of PDGFRbeta siRNA by Western blot relative to untreated control. Type of data set: cell-based. The gist of the method: as §3
Data set [16] shares this target. Put plainly: Inhibition of PDGFRbeta in human MDA-MB-231 cells assessed as ULK Ser317 phosphorylation level at 2.5 uM incubated for 24 hrs in presence of PDGFRbeta siRNA by Western blot relative to untreated control. The format is cell-based. The procedure, abridged: as §3
Data set [17] has the same target. The data set is described as follows: Inhibition of PDGFRbeta in human MDA-MB-231 cells assessed as ULK Ser555 phosphorylation level at 2.5 uM incubated for 24 hrs in absence of PDGFRbeta siRNA by Western blot relative to untreated control. Type of data set: cell-based. The gist of the method: as §3
For data set [18], the target named is Dual specificity mitogen-activated protein kinase kinase; MEK1/2 (Homo sapiens) (UniProt P36507+Q02750). Put plainly: Inhibition of MEK1/2 in human MDA-MB-231 cells assessed as MEK1/2 Ser217/221 phosphorylation level at 5 uM incubated for 24 hrs in presence of PDGFRbeta siRNA by Western blot relative to untreated control. Type of data set: cell-based.
Data set [19] addresses Mitogen-activated protein kinase; ERK1/ERK2 (Homo sapiens) (UniProt P27361+P28482). Put plainly: Inhibition of ERK1/2 in human MDA-MB-231 cells assessed as ERK1/2 Thr202/Tyr204 phosphorylation level at 5 uM incubated for 24 hrs in presence of PDGFRbeta siRNA by Western blot relative to untreated control. The format is cell-based.
Data set [20] concerns MDA-MB-231. The data set is described as follows: Effect on total Ras protein level in human MDA-MB-231 cells at 10 uM incubated for 24 hrs by Western blot relative to untreated control. To be noted: mda-mb-231, 24 h.

T1 sequence (P09619 whole entry): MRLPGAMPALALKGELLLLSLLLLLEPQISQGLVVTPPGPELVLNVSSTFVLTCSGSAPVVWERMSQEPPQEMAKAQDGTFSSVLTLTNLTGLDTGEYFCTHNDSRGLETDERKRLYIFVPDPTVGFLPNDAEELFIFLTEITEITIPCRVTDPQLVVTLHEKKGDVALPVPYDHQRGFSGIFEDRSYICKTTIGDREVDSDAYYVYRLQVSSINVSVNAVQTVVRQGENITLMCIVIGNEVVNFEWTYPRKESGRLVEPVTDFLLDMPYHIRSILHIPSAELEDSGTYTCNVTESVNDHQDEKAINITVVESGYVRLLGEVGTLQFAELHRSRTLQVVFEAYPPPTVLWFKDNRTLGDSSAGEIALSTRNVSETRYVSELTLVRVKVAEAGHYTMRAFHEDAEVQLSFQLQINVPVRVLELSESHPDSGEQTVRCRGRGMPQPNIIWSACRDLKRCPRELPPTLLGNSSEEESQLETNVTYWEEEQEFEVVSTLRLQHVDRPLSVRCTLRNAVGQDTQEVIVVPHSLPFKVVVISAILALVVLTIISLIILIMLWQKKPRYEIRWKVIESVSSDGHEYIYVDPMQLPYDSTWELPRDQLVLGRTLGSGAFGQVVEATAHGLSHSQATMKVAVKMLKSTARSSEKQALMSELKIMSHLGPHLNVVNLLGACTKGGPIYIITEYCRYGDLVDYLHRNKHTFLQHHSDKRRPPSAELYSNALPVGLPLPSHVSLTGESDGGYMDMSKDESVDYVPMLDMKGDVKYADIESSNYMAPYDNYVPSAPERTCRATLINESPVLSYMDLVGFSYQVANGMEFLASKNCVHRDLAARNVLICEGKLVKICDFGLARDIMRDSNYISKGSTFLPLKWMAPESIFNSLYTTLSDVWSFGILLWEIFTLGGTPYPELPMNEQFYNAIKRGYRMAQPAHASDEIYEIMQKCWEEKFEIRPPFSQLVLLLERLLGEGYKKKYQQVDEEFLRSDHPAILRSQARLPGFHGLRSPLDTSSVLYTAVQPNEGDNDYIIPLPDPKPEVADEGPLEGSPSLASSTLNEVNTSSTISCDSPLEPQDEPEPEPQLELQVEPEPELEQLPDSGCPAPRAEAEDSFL
Chain of Mitogen-activated protein kinase; ERK1/ERK2 (Homo sapiens) (P27361 whole entry, looked up): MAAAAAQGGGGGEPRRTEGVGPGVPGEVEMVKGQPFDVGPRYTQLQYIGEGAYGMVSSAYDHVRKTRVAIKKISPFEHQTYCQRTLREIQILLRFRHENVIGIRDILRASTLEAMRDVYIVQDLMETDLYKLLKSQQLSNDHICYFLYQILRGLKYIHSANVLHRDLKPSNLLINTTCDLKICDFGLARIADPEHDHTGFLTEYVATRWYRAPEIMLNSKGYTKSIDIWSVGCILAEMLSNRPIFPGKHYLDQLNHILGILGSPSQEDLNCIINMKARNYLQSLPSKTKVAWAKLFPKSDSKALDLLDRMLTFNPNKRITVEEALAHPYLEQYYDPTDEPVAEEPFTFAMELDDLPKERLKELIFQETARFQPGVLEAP
Chain of Mitogen-activated protein kinase; ERK1/ERK2 (Homo sapiens) (P28482 whole entry, looked up): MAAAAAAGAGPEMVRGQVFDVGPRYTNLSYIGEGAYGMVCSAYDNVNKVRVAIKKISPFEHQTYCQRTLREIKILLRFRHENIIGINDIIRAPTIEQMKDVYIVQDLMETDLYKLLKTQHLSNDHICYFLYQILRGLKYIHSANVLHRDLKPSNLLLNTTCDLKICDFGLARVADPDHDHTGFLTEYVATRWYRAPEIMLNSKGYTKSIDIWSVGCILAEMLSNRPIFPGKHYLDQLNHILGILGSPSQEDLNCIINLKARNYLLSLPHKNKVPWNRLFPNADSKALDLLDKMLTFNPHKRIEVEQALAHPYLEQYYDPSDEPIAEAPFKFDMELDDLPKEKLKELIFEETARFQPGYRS
Chain of Dual specificity mitogen-activated protein kinase kinase; MEK1/2 (Homo sapiens) (P36507 whole entry, looked up): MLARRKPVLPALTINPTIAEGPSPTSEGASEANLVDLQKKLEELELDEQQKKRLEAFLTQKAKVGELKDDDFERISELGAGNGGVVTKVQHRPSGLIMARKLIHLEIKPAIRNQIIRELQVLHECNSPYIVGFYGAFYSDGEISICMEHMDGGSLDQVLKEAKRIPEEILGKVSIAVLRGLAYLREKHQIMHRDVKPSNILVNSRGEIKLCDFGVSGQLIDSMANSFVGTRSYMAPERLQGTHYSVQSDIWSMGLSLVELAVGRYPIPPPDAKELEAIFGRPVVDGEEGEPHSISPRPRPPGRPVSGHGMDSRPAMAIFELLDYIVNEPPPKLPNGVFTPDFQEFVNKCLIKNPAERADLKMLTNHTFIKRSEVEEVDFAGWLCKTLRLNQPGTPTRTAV
Chain of Dual specificity mitogen-activated protein kinase kinase; MEK1/2 (Homo sapiens) (Q02750 whole entry, looked up): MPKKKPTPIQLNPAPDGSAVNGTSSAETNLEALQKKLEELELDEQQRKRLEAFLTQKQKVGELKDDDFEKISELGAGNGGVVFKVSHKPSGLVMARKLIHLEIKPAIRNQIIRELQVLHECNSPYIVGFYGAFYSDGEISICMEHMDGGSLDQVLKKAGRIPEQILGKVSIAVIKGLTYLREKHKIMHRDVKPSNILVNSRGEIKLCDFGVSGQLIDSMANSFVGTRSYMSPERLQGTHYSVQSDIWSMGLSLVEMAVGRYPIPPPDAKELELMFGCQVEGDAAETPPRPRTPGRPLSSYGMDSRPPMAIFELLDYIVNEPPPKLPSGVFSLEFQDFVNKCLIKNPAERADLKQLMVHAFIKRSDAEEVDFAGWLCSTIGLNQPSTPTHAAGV

For `COc1cccc(Nc2cc(N3CCN(C(=O)Nc4ccc(C(F)(F)F)cc4)CC3)ncn2)c1`, the inhibition entry in data set [1] was “Active”. Besides, the “fold change (FC)” value in data set [2] stood at 2.5; in [3], 1.2; in data set [4], 0.23; in data set [5], 1.5; in [6], 0.55; in data set [7], 0.37. Moreover, the “fold change (FC)” value in data set [8] came to 0.99; in data set [9] it was 0.86; in [10], 0.62; in data set [11], 4.18; in data set [12], 2.34; in data set [13] it was 0.26. The fold change (FC) in data set [14] amounted to 0.21; in data set [15], 3.67; in data set [16], 3.46; in data set [17] it was 3.67; in data set [18], 1.05; in data set [19], 1.86. Besides, in data set [20], the “fold change (FC)” value was 2.32.
